{"source": "ChEMBL document CHEMBL1124180", "about": "“Asymmetric synthesis and properties of the enantiomers of the antibacterial agent 7-(3-aminopyrrolidin-1-yl)-1-(2,4-difluorophenyl)-1,4-dihydro-6- fluoro-4-oxo-1,8-naphthyridine-3-carboxylic acid hydrochloride” (J Med Chem, 1988)", "key": {"Acinetobacter sp.": {"tested_on": "Acinetobacter sp.", "test": "In vitro activity against Acinetobacter sp.(CMX 669).", "assay_type": "functional", "how_it_was_run": "(§1)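 MIC determined by agar dilution on brain-heart infusion agar under aerobic conditions.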"}, "Staphylococcus aureus [1]": {"tested_on": "Staphylococcus aureus", "test": "In vitro activity against Staphylococcus aureus(45)", "assay_type": "functional", "how_it_was_run": "as §1"}, "Pseudomonas aeruginosa [2]": {"tested_on": "Pseudomonas aeruginosa", "test": "In vitro activity against Pseudomonas aeruginosa (K799/WT).", "assay_type": "functional", "how_it_was_run": "as §1"}, "Staphylococcus aureus [3]": {"tested_on": "Staphylococcus aureus", "test": "In vitro activity against Staphylococcus aureus(ATCC 6538P)", "assay_type": "functional", "how_it_was_run": "as §1"}, "Providencia stuartii": {"tested_on": "Providencia stuartii", "test": "In vitro activity against Providencia stuartii (CMX 640)", "assay_type": "functional", "how_it_was_run": "as §1"}, "Streptococcus pyogenes [4]": {"tested_on": "Streptococcus pyogenes", "test": "In vitro activity against Streptococcus pyogenes (EES61)", "assay_type": "functional", "how_it_was_run": "as §1"}, "Escherichia coli [5]": {"tested_on": "Escherichia coli", "test": "In vitro activity against Escherichia coli (H560)", "assay_type": "functional", "how_it_was_run": "(§2)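 MIC for aerobic bacteria, measured on brain-heart infusion agar.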"}, "Staphylococcus aureus [6]": {"tested_on": "Staphylococcus aureus", "test": "In vitro activity against Staphylococcus aureus(CMX 503A)", "assay_type": "functional", "how_it_was_run": "as §1"}, "[7]": {"test": "Solubility in aqueous media urine, pH 5.7", "assay_type": "physicochemical", "conditions": "read-out: S"}, "Pseudomonas aeruginosa [8]": {"tested_on": "Pseudomonas aeruginosa", "test": "In vitro activity against Pseudomonas aeruginosa (BMH10)", "assay_type": "functional", "how_it_was_run": "as §1"}, "Escherichia coli [9]": {"tested_on": "Escherichia coli", "test": "In vitro activity against Escherichia coli (DC-2)", "assay_type": "functional", "how_it_was_run": "as §2"}, "[10]": {"test": "Solubility in aqueous media urine, pH 6.3", "assay_type": "physicochemical", "conditions": "read-out: S"}, "Streptococcus equinus": {"tested_on": "Streptococcus equinus", "test": "In vitro activity against Streptococcus bovis (A5169).", "assay_type": "functional", "how_it_was_run": "as §1"}, "Escherichia coli [11]": {"tested_on": "Escherichia coli", "test": "In vitro activity against Escherichia coli (SS).", "assay_type": "functional", "how_it_was_run": "as §2"}, "Micrococcus luteus [12]": {"tested_on": "Micrococcus luteus", "test": "In vitro activity against Micrococcus luteus (ATCC 9341)", "assay_type": "functional", "how_it_was_run": "as §1"}, "Mus musculus [13]": {"tested_on": "Mus musculus", "test": "In vivo activity against Escherichia coli Juhl(100X LD50), when administered po( each compound tested at 3 doses with 10 animals)", "assay_type": "functional", "how_it_was_run": "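Mice were challenged intraperitoneally with the organism. The compound was given orally as a total dose split into equal portions at 1 and 5 h post-infection. Three doses were used, with 10 animals per dose.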"}, "Klebsiella pneumoniae": {"tested_on": "Klebsiella pneumoniae", "test": "In vitro activity against Klebsiella pneumoniae (ATCC 8045).", "assay_type": "functional", "how_it_was_run": "as §1"}, "Burkholderia cepacia": {"tested_on": "Burkholderia cepacia", "test": "In vitro activity against Pseudomonas cepacia (296I)", "assay_type": "functional", "how_it_was_run": "as §1"}, "Streptococcus pyogenes [14]": {"tested_on": "Streptococcus pyogenes", "test": "In vitro activity against Streptococcus pyogenes(930 CONST).", "assay_type": "functional", "how_it_was_run": "as §1"}, "Mus musculus [15]": {"tested_on": "Mus musculus", "test": "In vivo activity against Escherichia coli Juhl(100X LD50), when administered sc( each compound tested at 3 doses with 10 animals)", "assay_type": "functional", "how_it_was_run": "(§3)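 Mice were challenged intraperitoneally with the organism. The compound was given subcutaneously as a total dose split into equal portions at 1 and 5 h post-infection. Three doses were used, with 10 animals per dose.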"}, "[16]": {"test": "Solubility in aqueous media urine, pH 5.1", "assay_type": "physicochemical", "conditions": "read-out: S"}, "Mus musculus [17]": {"tested_on": "Mus musculus", "test": "In vivo activity against Pseudomonas aeruginosa A5007 (100X LD50), administered sc ( each compound tested at 3 doses with 10 animals)", "assay_type": "functional", "how_it_was_run": "as §3"}, "Klebsiella aerogenes": {"tested_on": "Klebsiella aerogenes", "test": "In vitro activity againsT Enterobacter aerogenes (ATCC 13048).", "assay_type": "functional", "how_it_was_run": "as §1"}, "Staphylococcus aureus [18]": {"tested_on": "Staphylococcus aureus", "test": "In vitro activity against Staphylococcus aureus (A5177)", "assay_type": "functional", "how_it_was_run": "as §1"}, "[19]": {"test": "Solubility in aqueous media 0.15Nacetate, pH 6.1", "assay_type": "physicochemical", "conditions": "0.15 N acetate, read-out: S"}, "[20]": {"test": "Solubility in aqueous media 0.1 N chloride, pH 6.5", "assay_type": "physicochemical", "conditions": "read-out: S"}, "Staphylococcus aureus [21]": {"tested_on": "Staphylococcus aureus", "test": "In vitro activity against Staphylococcus aureus(45 RAR2)", "assay_type": "functional", "how_it_was_run": "as §1"}, "Mus musculus [22]": {"tested_on": "Mus musculus", "test": "In vivo activity against Pseudomonas aeruginosa A5007 (100X LD50), administered sc( each compound tested at 3 doses with 10 animals)", "assay_type": "functional", "how_it_was_run": "as §3"}, "Micrococcus luteus [23]": {"tested_on": "Micrococcus luteus", "test": "In vitro activity against Micrococcus luteus (ATCC 4698)", "assay_type": "functional", "how_it_was_run": "as §1"}, "Escherichia coli [24]": {"tested_on": "Escherichia coli", "test": "In vitro activity against Escherichia coli Juhl", "assay_type": "functional", "how_it_was_run": "as §2"}, "[25]": {"test": "Solubility in aqueous media urine, pH 7.0", "assay_type": "physicochemical", "conditions": "read-out: S"}, "Staphylococcus aureus [26]": {"tested_on": "Staphylococcus aureus", "test": "In vitro activity against Staphylococcus aureus(CMX 553)", "assay_type": "functional", "how_it_was_run": "as §1"}, "[27]": {"tested_on": "Staphylococcus epidermidis", "test": "In vitro activity against Staphylococcus epidermidis (3519)", "assay_type": "functional", "how_it_was_run": "as §1"}, "Staphylococcus aureus [28]": {"tested_on": "Staphylococcus aureus", "test": "In vitro activity against Staphylococcus aureus(CMX 686B)", "assay_type": "functional", "how_it_was_run": "as §1"}, "[29]": {"test": "Solubility in aqueous media 0.15 N sulfate, pH 5.4", "assay_type": "physicochemical", "conditions": "read-out: S"}, "Streptococcus pyogenes [30]": {"tested_on": "Streptococcus pyogenes", "test": "In vitro activity against Streptococcus pyogenes (2548 INDUC).", "assay_type": "functional", "how_it_was_run": "as §1"}, "Escherichia coli [31]": {"tested_on": "Escherichia coli", "test": "In vitro activity against Escherichia coli (KNK437)", "assay_type": "functional", "how_it_was_run": "as §2"}, "Streptococcus agalactiae": {"tested_on": "Streptococcus agalactiae", "test": "In vitro activity against Streptococcus agalactiae (CMX 508).", "assay_type": "functional", "how_it_was_run": "as §1"}, "Enterococcus faecium": {"tested_on": "Enterococcus faecium", "test": "In vitro activity against Enterococcus faecium (ATCC 8043).", "assay_type": "functional", "how_it_was_run": "as §1"}, "Pseudomonas aeruginosa [32]": {"tested_on": "Pseudomonas aeruginosa", "test": "In vitro activity against Pseudomonas aeruginosa (A5007).", "assay_type": "functional", "how_it_was_run": "as §1"}, "[33]": {"test": "Solubility in aqueous media Ringer's buffer,pH7.4", "assay_type": "physicochemical", "conditions": "pH 7.4"}, "[34]": {"test": "Solubility in aqueous media 0.15 N phosphate, pH 5.6", "assay_type": "physicochemical", "conditions": "read-out: S"}}, "data": [{"smiles": "Cl.NC1CCN(c2nc3c(cc2F)c(=O)c(C(=O)O)cn3-c2ccc(F)cc2F)C1", "note": "(configuration not stated)", "values": [{"measurement": "MIC", "setting": "Acinetobacter sp.", "value": 0.05, "unit": "µg/mL"}, {"measurement": "MIC", "setting": "Staphylococcus aureus [1]", "value": 0.1, "unit": "µg/mL"}, {"measurement": "MIC", "setting": "Pseudomonas aeruginosa [2]", "value": 0.1, "unit": "µg/mL"}, {"measurement": "MIC", "setting": "Staphylococcus aureus [3]", "value": 0.02, "unit": "µg/mL"}, {"measurement": "MIC", "setting": "Providencia stuartii", "value": 1.56, "unit": "µg/mL"}, {"measurement": "MIC", "setting": "Streptococcus pyogenes [4]", "value": 0.2, "unit": "µg/mL"}, {"measurement": "MIC", "setting": "Escherichia coli [5]", "value": 0.02, "unit": "µg/mL"}, {"measurement": "MIC", "setting": "Staphylococcus aureus [6]", "value": 0.05, "unit": "µg/mL"}, {"measurement": "solubility", "setting": "[7]", "value": 16.3, "unit": "µg/mL"}, {"measurement": "MIC", "setting": "Pseudomonas aeruginosa [8]", "value": 0.1, "unit": "µg/mL"}, {"measurement": "MIC", "setting": "Escherichia coli [9]", "value": 0.2, "unit": "µg/mL"}, {"measurement": "solubility", "setting": "[10]", "value": 12.7, "unit": "µg/mL"}, {"measurement": "MIC", "setting": "Streptococcus equinus", "value": 0.2, "unit": "µg/mL"}, {"measurement": "MIC", "setting": "Escherichia coli [11]", "value": 0.01, "unit": "µg/mL"}, {"measurement": "MIC", "setting": "Micrococcus luteus [12]", "value": 1.56, "unit": "µg/mL"}, {"measurement": "ED50", "setting": "Mus musculus [13]", "value": 1.2, "unit": "mg/kg"}, {"measurement": "MIC", "setting": "Klebsiella pneumoniae", "value": 0.02, "unit": "µg/mL"}, {"measurement": "MIC", "setting": "Burkholderia cepacia", "value": 6.2, "unit": "µg/mL"}, {"measurement": "MIC", "setting": "Streptococcus pyogenes [14]", "value": 0.2, "unit": "µg/mL"}, {"measurement": "ED50", "setting": "Mus musculus [15]", "value": 0.2, "unit": "mg/kg"}, {"measurement": "solubility", "setting": "[16]", "value": 23.5, "unit": "µg/mL"}, {"measurement": "ED50", "setting": "Mus musculus [17]", "value": 0.4, "unit": "mg/kg"}, {"measurement": "MIC", "setting": "Klebsiella aerogenes", "value": 0.1, "unit": "µg/mL"}, {"measurement": "MIC", "setting": "Staphylococcus aureus [18]", "value": 0.05, "unit": "µg/mL"}, {"measurement": "solubility", "setting": "[19]", "value": 1.7, "unit": "µg/mL"}, {"measurement": "solubility", "setting": "[20]", "value": 1.2, "unit": "µg/mL"}, {"measurement": "MIC", "setting": "Staphylococcus aureus [21]", "value": 0.1, "unit": "µg/mL"}, {"measurement": "ED50", "setting": "Mus musculus [22]", "value": "> 25", "unit": "mg/kg"}, {"measurement": "MIC", "setting": "Micrococcus luteus [23]", "value": 0.78, "unit": "µg/mL"}, {"measurement": "MIC", "setting": "Escherichia coli [24]", "value": 0.02, "unit": "µg/mL"}, {"measurement": "solubility", "setting": "[25]", "value": 12.2, "unit": "µg/mL"}, {"measurement": "MIC", "setting": "Staphylococcus aureus [26]", "value": 0.05, "unit": "µg/mL"}, {"measurement": "MIC", "setting": "[27]", "value": 0.05, "unit": "µg/mL"}, {"measurement": "MIC", "setting": "Staphylococcus aureus [28]", "value": 0.05, "unit": "µg/mL"}, {"measurement": "solubility", "setting": "[29]", "value": 6.5, "unit": "µg/mL"}, {"measurement": "MIC", "setting": "Streptococcus pyogenes [30]", "value": 0.2, "unit": "µg/mL"}, {"measurement": "MIC", "setting": "Escherichia coli [31]", "value": 0.02, "unit": "µg/mL"}, {"measurement": "MIC", "setting": "Streptococcus agalactiae", "value": 0.39, "unit": "µg/mL"}, {"measurement": "MIC", "setting": "Enterococcus faecium", "value": 0.2, "unit": "µg/mL"}, {"measurement": "MIC", "setting": "Pseudomonas aeruginosa [32]", "value": 0.2, "unit": "µg/mL"}, {"measurement": "solubility", "setting": "[33]", "value": 8, "unit": "µg/mL"}, {"measurement": "solubility", "setting": "[34]", "value": 1.8, "unit": "µg/mL"}]}]}
